The record followed here is ChEMBL document CHEMBL4152315, “Rational modification of a lead molecule: Improving the antifungal activity of indole - triazole - amino acid conjugates” (Eur J Med Chem, 2018).

Converted amounts (≈) assume the structure as drawn. Where only a bound is given, the exact number is not on record here.

In data set [1] the test system is Candida albicans. The data set can be described thus: Antifungal activity against Candida albicans MTCC 3958 assessed as zone of growth inhibition after 48 hrs. Type of data set: functional. In short, it runs like this:
(§1)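 Agar well diffusion: Malt Yeast Agar (C. albicans) or Czapek Yeast Extract Agar (A. niger) swabbed with 100 µL inoculum at 1×10^5 CFU/mL; 6 mm wells filled with 128 µg/50 µL compound in 5% DMSO (10% DMSO for poorly soluble ones). DMSO negative controls, fluconazole reference. 28 °C for 48 h; zone of inhibition as mean of triplicates.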

The subject of data set [2] is Candida albicans. Nature of the data set: Antifungal activity against Candida albicans MTCC 3958 after 48 hrs. The conditions noted are these: MTCC 3958, 48 h. The data set is classed as functional. In short, it runs like this:
(§2)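 Broth tube dilution MIC: tested at 128, 64, 32, 16 and 8 μg/mL; Yeast Malt Broth for C. albicans, Czapek Dox Broth for A. niger. Inoculum 1×10³ CFU/mL final; 5% DMSO negative control, fluconazole reference. Incubated dark on rotary shaker (180 rpm), 28 °C, 48 h (C. albicans) or 72 h (A. niger); lowest concentration preventing visible growth recorded.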

The subject of data set [3] is Aspergillus niger. The data set can be described thus: Antifungal activity against Aspergillus niger MTCC 9933 assessed as zone of growth inhibition after 48 hrs. The data set is classed as functional. In short, it runs like this: as §1
Data set [4] deals with Aspergillus niger. Nature of the data set: Antifungal activity against Aspergillus niger MTCC 9933 after 72 hrs. The data set is classed as functional. The conditions noted are these: MTCC 9933, 72 h. In outline:
as §2

Data set [5] deals with Erythrocyte. The data set can be described thus: Cytotoxicity against sheep RBC assessed as cell viability at 1 mg/ml after 24 hrs by MTT assay relative to control. Type of data set: cell-based, Ovis aries. In short, it runs like this: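 Sheep blood mixed 10:3 with Alsever's solution. Plasma was removed by centrifugation, and cells were washed three times in 1X PBS and diluted to 1×10^5 cells/mL. Cells were preincubated 24 h at 37 °C, then exposed to compound for 24 h at 37 °C. MTT (5 mg/ml stock) was added for 4 h, formazan was dissolved in DMSO, and A595 was read. Control wells received 10% DMSO diluent.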

For orientation: MIC90 means the lowest concentration that inhibits either 90% of growth or 90% of the strains tested, depending on the study. Higher therefore signals lower susceptibility. Turning to `COC(=O)CNC(=O)C(=O)c1c[nH]c2ccccc12`, in data set [1], the “inhibition zone (IZ)” value stood at 10 mm. Besides, in data set [2], the MIC90 is 128 µg/mL (≈ 492 µM).

As for `O=C(O)CC[C@H](NC(=O)C(=O)c1cn(Cc2cn(Cc3ccccc3)nn2)c2ccccc12)C(=O)O`, the “inhibition zone (IZ)” value in data set [1] turned out to be 14 mm; in data set [3], 12 mm. Besides, the MIC90 in data set [2] was 32 µg/mL (≈ 65.4 µM); in data set [4] it was > 32 µg/mL.

In the case of `O=C(O)CNC(=O)C(=O)c1cn(Cc2cn(Cc3ccccc3)nn2)c2ccccc12`, the “inhibition zone (IZ)” value in data set [1] amounted to 13 mm; in data set [3], 10 mm. The MIC90 is 32 µg/mL (≈ 76.7 µM) in data set [2] and 128 µg/mL (≈ 307 µM) in data set [4].

Turning to `COC(=O)[C@H](Cc1ccc(O)cc1)NC(=O)C(=O)c1cn(Cc2cn(Cc3ccccc3)nn2)c2ccccc12`, the “inhibition zone (IZ)” value was 8 mm in data set [1] and 10 mm in data set [3]. The MIC90 in data set [2] and in data set [4] was 128 µg/mL (≈ 238 µM) in each case.

On to `C#CCn1cc(C(=O)C(=O)N[C@@H](CC(=O)OC)C(=O)OC)c2ccccc21`, for which, in data set [1], the “inhibition zone (IZ)” value stood at 13 mm. Also, the MIC90 in data set [2] is 64 µg/mL (≈ 173 µM).

`C#CCn1cc(C(=O)C(=O)N[C@@H](Cc2ccc(O)cc2)C(=O)OC)c2ccccc21`: the “inhibition zone (IZ)” value in data set [1] is listed as 11 mm; in data set [3], 10 mm. Also, the results for the MIC90 in data set [2] and in data set [4] were 64 µg/mL (≈ 158 µM) and 128 µg/mL (≈ 317 µM), respectively.

As to `O=C(N[C@@H](Cc1ccc(OCc2cn(Cc3ccccc3)nn2)cc1)C(=O)O)C(=O)c1cn(Cc2cn(Cc3ccccc3)nn2)c2ccccc12`, the entries for the “inhibition zone (IZ)” value in data set [1] and in data set [3] were 16 mm and 15 mm, respectively. In addition, the MIC90 in data set [2] was 16 µg/mL (≈ 23 µM); in data set [4] it was 32 µg/mL (≈ 46.1 µM). Besides, the Activity entry in data set [5] is listed as “Non-Toxic”.

With `COC(=O)[C@H](Cc1c[nH]c2ccccc12)NC(=O)C(=O)c1cn(Cc2cn(Cc3ccccc3)nn2)c2ccccc12`, the figures for the “inhibition zone (IZ)” value in data set [1] and in data set [3] were 9 mm and 12 mm, respectively. The MIC90 in data set [2] came to 128 µg/mL (≈ 228 µM); in data set [4] it was 64 µg/mL (≈ 114 µM).

Turning to `COC(=O)C[C@H](NC(=O)C(=O)c1c[nH]c2ccccc12)C(=O)OC`, the figures for the “inhibition zone (IZ)” value in data set [1] and in data set [3] were 15 mm and 13 mm, respectively. In addition, the MIC90 in data set [2] was 32 µg/mL (≈ 96.3 µM); in data set [4] it was 64 µg/mL (≈ 193 µM).

As to `C#CCn1cc(C(=O)C(=O)N[C@@H](Cc2c[nH]c3ccccc23)C(=O)OC)c2ccccc21`, the entries for the “inhibition zone (IZ)” value in data set [1] and in data set [3] were 10 mm and 9 mm, respectively. The MIC90 in data set [2] is 128 µg/mL (≈ 299 µM); in data set [4], > 128 µg/mL.

With `COC(=O)CC[C@H](NC(=O)C(=O)c1c[nH]c2ccccc12)C(=O)OC`, the “inhibition zone (IZ)” value in data set [3] came out at 9 mm. Besides, the MIC90 in data set [4] was > 128 µg/mL.

For the molecule `O=C(O)C[C@H](NC(=O)C(=O)c1cn(Cc2cn(Cc3ccccc3)nn2)c2ccccc12)C(=O)O`, the results for the “inhibition zone (IZ)” value in data set [1] and in data set [3] were 15 mm and 13 mm, respectively. Also, the MIC90 in data set [2] was found to be 32 µg/mL (≈ 67.3 µM); in data set [4], 64 µg/mL (≈ 135 µM).

For `COC(=O)CC[C@H](NC(=O)C(=O)c1cn(Cc2cn(Cc3ccccc3)nn2)c2ccccc12)C(=O)OC`, the “inhibition zone (IZ)” value is recorded as 10 mm in data set [1] and 11 mm in data set [3]. The MIC90 in data set [2] and in data set [4] was 64 µg/mL (≈ 124 µM) each time.

Regarding `COC(=O)[C@H](Cc1ccc(O)cc1)NC(=O)C(=O)c1c[nH]c2ccccc12`, the “inhibition zone (IZ)” value in data set [3] is reported as 9 mm. Moreover, the MIC90 in data set [4] is > 128 µg/mL.

As for `COC(=O)[C@H](Cc1ccc(OCc2cn(Cc3ccccc3)nn2)cc1)NC(=O)C(=O)c1cn(Cc2cn(Cc3ccccc3)nn2)c2ccccc12`, in data set [3], the “inhibition zone (IZ)” value is reported as 13 mm. In data set [4], this molecule displayed an MIC90 of 64 µg/mL (≈ 90.3 µM).

Consider `C#CCn1cc(C(=O)C(=O)N[C@@H](CCC(=O)OC)C(=O)OC)c2ccccc21`, for which the “inhibition zone (IZ)” value in data set [1] is given as 9 mm. In data set [2], the MIC90 was 128 µg/mL (≈ 333 µM).

Turning to `C#CCOc1ccc(C[C@H](NC(=O)C(=O)c2cn(CC#C)c3ccccc23)C(=O)OC)cc1`, the “inhibition zone (IZ)” value in data set [1] and in data set [3] was 13 mm each time. In addition, the MIC90 in data set [2] and in data set [4] was 64 µg/mL (≈ 145 µM) each time.

Turning to `O=C(N[C@@H](Cc1ccc(O)cc1)C(=O)O)C(=O)c1cn(Cc2cn(Cc3ccccc3)nn2)c2ccccc12`, the “inhibition zone (IZ)” value was 15 mm in data set [1] and 13 mm in data set [3]. Besides, the MIC90 in data set [2] was 16 µg/mL (≈ 30.6 µM); in data set [4] it was > 32 µg/mL.

For the molecule `COC(=O)[C@H](Cc1c[nH]c2ccccc12)NC(=O)C(=O)c1c[nH]c2ccccc12`, the “inhibition zone (IZ)” value in data set [1] is on record as 14 mm. In data set [2], the MIC90 worked out at 32 µg/mL (≈ 82.2 µM).

In the case of `COC(=O)CNC(=O)C(=O)c1cn(Cc2cn(Cc3ccccc3)nn2)c2ccccc12`, the “inhibition zone (IZ)” value in data set [1] is listed as 12 mm; in data set [3], 11 mm. Moreover, the MIC90 in data set [2] and in data set [4] was 64 µg/mL (≈ 148 µM) in each case.

Turning to `C#CCn1cc(C(=O)C(=O)NCC(=O)OC)c2ccccc21`, in data set [1], the “inhibition zone (IZ)” value stood at 11 mm. In data set [2], this molecule came in with an MIC90 of 64 µg/mL (≈ 215 µM).

Regarding `O=C(N[C@@H](Cc1c[nH]c2ccccc12)C(=O)O)C(=O)c1cn(Cc2cn(Cc3ccccc3)nn2)c2ccccc12`, the “inhibition zone (IZ)” value in data set [1] and in data set [3] was 14 mm each time. Besides, the results for the MIC90 in data set [2] and in data set [4] were 32 µg/mL (≈ 58.5 µM) and > 32 µg/mL, respectively.

For the molecule `COC(=O)C[C@H](NC(=O)C(=O)c1cn(Cc2cn(Cc3ccccc3)nn2)c2ccccc12)C(=O)OC`, in data set [1], the “inhibition zone (IZ)” value was found to be 11 mm. This molecule had an MIC90 in data set [2] of 128 µg/mL (≈ 254 µM).

For the molecule `OC(Cn1cncn1)(Cn1cncn1)c1ccc(F)cc1F` [FLUCONAZOLE], the “inhibition zone (IZ)” value is 19 mm in data set [1] and 18 mm in data set [3]. The MIC90 in data set [2] was found to be 16 µg/mL (≈ 52.2 µM); in data set [4], 8 µg/mL (≈ 26.1 µM).
